Assay [1] can be described thus: Antiproliferative activity against human PC3/DTX cells after 3 days by WST-1 assay. The class given is functional, cell-based. The following applies: 72 h. A digest of the protocol:
(§1)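 Docetaxel-resistant lines were derived from DU145 or PC-3 over one year by stepwise-increasing docetaxel, starting at the parental IC50. Cells were kept continuously in docetaxel, with medium changed every 2–3 days. For the assay, cells were plated at 3,200/well and treated with a dose range for 3 days against DMSO vehicle. WST-1 was added for 3 h at 37 °C and absorbance read at 430 nm. IC50 is the mean of at least triplicates.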
(Tetrazolium dyes change colour on reduction, which living cells bring about.)

The subject of assay [2] is LNCaP. Kind of assay: Antiproliferative activity against docetaxel-sensitive human LNCAP cells after 3 days by WST-1 assay. It counts as functional, cell-based. The following applies: 72 h. A digest of the protocol:
(§2)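 Cells grown at 37 °C, 5% CO2: PC-3 and LNCaP in RPMI-1640, DU145 in EMEM, each with 10% FBS and 1% penicillin/streptomycin. Plated at 3,200 cells/well and exposed to a range of doses for 3 days, with DMSO vehicle control. WST-1 reagent was then added for 3 h at 37 °C and absorbance read at 430 nm. IC50 is the mean of at least triplicate runs.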

Assay [3] in a line: Antiproliferative activity against human DU145/DTX cells after 3 days by WST-1 assay. The following applies: DU-145, 72 h. The class given is functional, cell-based. The essentials: as §1
For assay [4], the system named is DU-145. Kind of assay: Antiproliferative activity against docetaxel-sensitive human DU145 cells after 3 days by WST-1 assay. It counts as functional, cell-based. The conditions noted are these: DU-145, 72 h. A digest of the protocol:
as §2

Assay [5] has as its system PC-3. In words: Antiproliferative activity against docetaxel-sensitive human PC3 cells after 3 days by WST-1 assay. The class given is functional, cell-based. The conditions noted are these: PC-3, 72 h. A digest of the protocol: as §2
Assay [6] in a line: Resistance index, ratio of IC50 for human PC3/DTX cells to IC50 for docetaxel-sensitive human PC3 cells. The class given is functional.
The nature of assay [7]: Resistance index, ratio of IC50 for human DU145/DTX cells to IC50 for docetaxel-sensitive human DU145 cells. The class given is functional.
For assay [8], the system named is PC-3. In words: Antiproliferative activity against human PC3 cells after 72 hrs by methylene blue staining based assay. The class given is functional, cell-based. The following applies: PC-3, 72 h.

What is called IC50 is the concentration that inhibits the measured activity by half.

With `C/C1=C/C=C/C(=O)O[C@@H](CO)C/C(C)=C/COCC/C=C/C(=O)C1`, the IC50 in assay [1], in assay [2], in assay [3], in assay [4] and in assay [5] was more than 30 µM throughout.
With `C/C1=C/C=C/C(=O)O[C@H](CO)C/C(C)=C/COCC/C=C/C(=O)C1`, the IC50 was found to be 14.4 µM in assay [1]; 19.3 µM in assay [2]; 14.1 µM in assay [3]; 17.8 µM in assay [4]; 16.1 µM in assay [5]; 3.05 µM in assay [8]. Further, the entries for the “Ratio IC50” value in assay [6] and in assay [7] were 0.9 and 0.8, respectively.
As to `C/C1=C/C=C/C(=O)O[C@@H](C=O)C/C(C)=C/COCC/C=C/C(=O)C1`, the IC50 in assay [1] was 4.41 µM; in assay [2] it was 3.22 µM; in assay [3], 8.03 µM; in assay [4], 5.41 µM; in assay [5], 5.27 µM. The “Ratio IC50” value in assay [6] is 0.8; in assay [7], 1.5.
Turning to `C=C1C[C@H]2C/C=C/C(=O)C/C(C)=C\C=C\C(=O)OC(C=O)C/C(C)=C/[C@@H](C1)O2` (stereo not given in full), in assay [8], inhibition was half-maximal at 0.75 µM (IC50).
As for `COc1ccc(COC[C@@H]2C/C(C)=C/COCC/C=C/C(=O)C/C(C)=C\C=C\C(=O)O2)cc1`, the IC50 in assay [1] is more than 20 µM; in assay [2], 8.27 µM; in assay [3], more than 20 µM; in assay [4] it was 9.21 µM; in assay [5] it was 7.66 µM. Moreover, the “Ratio IC50” value is listed as more than 2.6 in assay [6] and more than 2.2 in assay [7].
Take `COc1ccc(COC[C@H]2C/C(C)=C/COCC/C=C/C(=O)C/C(C)=C\C=C\C(=O)O2)cc1`: the IC50 in assay [1] came to 3.77 µM; in assay [2], 2.85 µM; in assay [3], 3.2 µM; in assay [4] it was 3.16 µM; in assay [5] it was 6.31 µM. The “Ratio IC50” value in assay [6] amounted to 0.6; in assay [7], 1.
On to `C/C1=C/C=C/C(=O)O[C@H](C=O)C/C(C)=C/COCC/C=C/C(=O)C1`, for which the IC50 was determined as 15.4 µM in assay [1]; 13.5 µM in assay [2]; 15.3 µM in assay [3]; 11.6 µM in assay [4]; 11.9 µM in assay [5]; 4.02 µM in assay [8]. Moreover, the “Ratio IC50” value in assay [6] and in assay [7] was 1.3 each time.
With `CC(=O)O[C@@]12CO[C@@H]1C[C@H](O)[C@@]1(C)C(=O)[C@H](O)C3=C(C)[C@@H](OC(=O)[C@H](O)[C@@H](NC(=O)OC(C)(C)C)c4ccccc4)C[C@@](O)([C@@H](OC(=O)c4ccccc4)[C@H]21)C3(C)C` [DOCETAXEL ANHYDROUS], the IC50 in assay [1] is 2.34 µM; in assay [2], 0.0002 µM; in assay [3], 8.58 µM; in assay [4] it was 0.0012 µM; in assay [5], 0.0019 µM. Moreover, the “Ratio IC50” value in assay [6] stood at 1232; in assay [7], 7150.

The values are drawn from ChEMBL document CHEMBL4118203, “Optimized synthesis and antiproliferative activity of desTHPdactylolides” (Bioorg Med Chem, 2018).
